pEC50, pIC50: −log10 of the molar value.
Key:
[1] = AUC in cynomolgus monkey at 1.9 mg/kg, po; assay type: ADME, organism-based, Macaca fascicularis; conditions: in vivo
[2] = system: Colon; test: Drug uptake in Han Wistar rat colon at 2 mg/kg, iv administered as 4 hrs infusion; assay type: ADME, organism-based; conditions: in vivo
Method in brief: (§1)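 Rats received a 4 h iv infusion, after which terminal tissue samples were collected. Parent drug concentrations were measured in each tissue and compared with blood levels.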

[3] = Oral bioavailability in cynomolgus monkey at 1.9 mg/kg; assay type: ADME, organism-based, Macaca fascicularis; conditions: in vivo
[4] = target: Cytochrome P450 2C9 (Homo sapiens, UniProt P11712); test: Inhibition of recombinant human CYP2C9; assay type: ADME
Cytochrome P450 2C9, sequence (P11712 whole entry): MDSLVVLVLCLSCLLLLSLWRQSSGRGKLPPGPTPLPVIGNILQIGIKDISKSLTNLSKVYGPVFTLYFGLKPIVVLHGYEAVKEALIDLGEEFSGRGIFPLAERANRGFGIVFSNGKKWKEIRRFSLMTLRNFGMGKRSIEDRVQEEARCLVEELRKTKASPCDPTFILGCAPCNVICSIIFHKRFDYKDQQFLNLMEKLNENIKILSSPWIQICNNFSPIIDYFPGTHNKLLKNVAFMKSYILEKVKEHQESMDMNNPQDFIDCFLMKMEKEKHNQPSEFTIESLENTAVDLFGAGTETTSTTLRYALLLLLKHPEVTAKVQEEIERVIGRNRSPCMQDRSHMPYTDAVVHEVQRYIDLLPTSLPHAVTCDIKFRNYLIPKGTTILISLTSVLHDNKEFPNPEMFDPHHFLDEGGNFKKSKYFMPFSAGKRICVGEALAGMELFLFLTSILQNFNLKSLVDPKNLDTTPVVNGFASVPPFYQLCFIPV

[5] = Drug metabolism in rat hepatocytes assessed as 5-(hydroxy(phenyl)methyl)-N-((S)-5-methyl-4-oxo-2,3,4,5-tetrahydrobenzo[b][1,4]oxazepin-3-yl)-1H-1,2,4-triazole-3-carboxamide formation at 10 uM measured up to 4 hrs; assay type: ADME, cell-based, Hepatocyte
Method in brief: (§2)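 Compound at 10 μM was incubated with hepatocyte suspensions at 1 million cells/mL. Incubation ran at 37°C under 5% CO2:95% O2 for up to 4 h.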

[6] = Drug metabolism in rat hepatocytes assessed as (S)-5-benzyl-N-(4-oxo-2,3,4,5-tetrahydrobenzo[b][1,4]oxazepin-3-yl)-1H-1,2,4-triazole-3-carboxamide formation at 10 uM measured up to 4 hrs; assay type: ADME, cell-based, Hepatocyte; method in brief: as §2
[7] = Fraction unbound in cynomolgus monkey blood; assay type: ADME, tissue-based, Macaca fascicularis
[8] = Cmax in cynomolgus monkey at 1.9 mg/kg, po; assay type: ADME, organism-based, Macaca fascicularis; design: dose 1.9 mg/kg, route oral; conditions: in vivo
[9] = Stability in rat microsomes measured up to 45 mins; assay type: ADME, Microsome; conditions: 0.75 h
[10] = Lipophilicity, log D of the compound at pH 7.4 by RP-HPLC method; assay type: physicochemical; conditions: buffer
Method in brief: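 Chromatographic hydrophobicity index (CHI) log D at pH 7.4, calculated from the retention time in a fast-gradient reverse-phase HPLC run.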

[11] = Drug metabolism in rat hepatocytes assessed as (S)-3-amino-5-methyl-2,3-dihydrobenzo[b][1,4]oxazepin-4(5H)-one formation at 10 uM measured up to 4 hrs; assay type: ADME, cell-based, Hepatocyte; method in brief: as §2
[12] = target: T1, Nuclear receptor subfamily 1 group I member 2 (Homo sapiens, UniProt O75469); test: Activation of human PXR; assay type: ADME
T1 sequence (O75469 whole entry): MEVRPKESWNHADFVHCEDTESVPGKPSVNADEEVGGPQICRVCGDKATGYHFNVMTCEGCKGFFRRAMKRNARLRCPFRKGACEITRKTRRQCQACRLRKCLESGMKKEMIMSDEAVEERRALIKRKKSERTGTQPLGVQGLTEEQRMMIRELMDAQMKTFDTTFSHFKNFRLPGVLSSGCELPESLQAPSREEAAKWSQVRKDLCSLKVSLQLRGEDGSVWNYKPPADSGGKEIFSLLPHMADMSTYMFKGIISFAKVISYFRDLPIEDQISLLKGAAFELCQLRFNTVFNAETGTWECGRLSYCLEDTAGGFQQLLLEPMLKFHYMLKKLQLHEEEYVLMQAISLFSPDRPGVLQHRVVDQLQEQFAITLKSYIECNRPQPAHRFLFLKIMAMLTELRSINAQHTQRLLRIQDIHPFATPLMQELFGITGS

[13] = Fraction unbound in rat blood; assay type: ADME, tissue-based
[14] = system: MDR1; test: Permeability across dog MDCK cells expressing MDR1; assay type: ADME, cell-based, Canis lupus familiaris; conditions: read-out: permeability
[15] = Tmax in rat at 2.1 mg/kg, po; assay type: ADME, organism-based; conditions: in vivo
[16] = Drug metabolism in rat hepatocytes assessed as glucuronide metabolite M553 formation at 10 uM measured up to 4 hrs; assay type: ADME, cell-based, Hepatocyte; method in brief: as §2
[17] = Drug metabolism in rat hepatocytes assessed as 5-benzyl-1H-1,2,4-triazole-3-carboxylic acid formation at 10 uM measured up to 4 hrs; assay type: ADME, cell-based, Hepatocyte; method in brief: as §2
[18] = Drug metabolism in human hepatocytes assessed as 5-benzyl-1H-1,2,4-triazole-3-carboxylic acid formation at 10 uM measured up to 4 hrs; assay type: ADME, cell-based, Hepatocyte; method in brief: as §2
[19] = Fraction unbound in dog blood; assay type: ADME, tissue-based, Canis lupus familiaris
[20] = system: Kidney; test: Drug uptake in Han Wistar rat kidney at 2 mg/kg, iv administered as 4 hrs infusion; assay type: ADME, organism-based; conditions: in vivo; method in brief: as §1
[21] = Drug metabolism in human hepatocytes assessed as glucuronide metabolite M553 formation at 10 uM measured up to 4 hrs; assay type: ADME, cell-based, Hepatocyte; method in brief: as §2
[22] = system: Liver; test: Drug uptake in Han Wistar rat liver at 2 mg/kg, iv administered as 4 hrs infusion; assay type: ADME, organism-based; conditions: in vivo; method in brief: as §1
[23] = Drug metabolism in human hepatocytes assessed as (S)-3-amino-5-methyl-2,3-dihydrobenzo[b][1,4]oxazepin-4(5H)-one formation at 10 uM measured up to 4 hrs; assay type: ADME, cell-based, Hepatocyte; method in brief: as §2
[24] = system: Rattus norvegicus; test: Toxicity in rat at 2 to 1000 mg/kg, po after 1 month; assay type: organism-based; conditions: in vivo, 730.5 h
[25] = system: Blood; test: Drug uptake in Han Wistar rat blood at 2 mg/kg, iv administered as 4 hrs infusion; assay type: ADME, organism-based; conditions: in vivo; method in brief: as §1
[26] = Drug metabolism in cynomolgus monkey hepatocytes assessed as 5-benzyl-1H-1,2,4-triazole-3-carboxylic acid formation at 10 uM measured up to 4 hrs; assay type: ADME, cell-based, Macaca fascicularis, Hepatocyte; method in brief: as §2
[27] = Stability in dog microsomes measured up to 45 mins; assay type: ADME, Canis lupus familiaris, Microsome; conditions: 0.75 h
[28] = Tmax in cynomolgus monkey at 1.9 mg/kg, po; assay type: ADME, organism-based, Macaca fascicularis; conditions: in vivo

## CN1C(=O)[C@@H](NC(=O)c2nnc(Cc3ccccc3)[nH]2)COc2ccccc21 [GSK2982772]
[1]
  AUC: 2900 ng·h/mL
[2]
  Drug uptake: Active
[3]
  bioavailability: 86%
[4]
  pIC50: 4.60
[5]
  Drug metabolism: Metabolite_Detected
[6]
  Drug metabolism: Metabolite_Detected
[7]
  fraction unbound: 0.11
[8]
  Cmax: 720 ng/mL
[9]
  Stability: Stable
[10]
  chromatographic logD: 3.8
[11]
  Drug metabolism: Metabolite_Detected
[12]
  pEC50: 4.89
[13]
  fraction unbound: 0.042
[14]
  Papp: 21 ×10⁻⁶ cm/s
[15]
  Tmax: 0.25 h
[16]
  Drug metabolism: Metabolite_Detected
[17]
  Drug metabolism: Metabolite_Detected
[18]
  Drug metabolism: Metabolite_Detected
[19]
  fraction unbound: 0.11
[20]
  Drug uptake: Active
[21]
  Drug metabolism: Metabolite_Detected
[22]
  Drug uptake: Active
[23]
  Drug metabolism: Metabolite_Detected
[24]
  Activity: Non-Toxic
[25]
  Drug uptake: Active
[26]
  Drug metabolism: Metabolite_Detected
[27]
  Stability: Stable
[28]
  Tmax: 1.8 h

— ChEMBL document CHEMBL3997808 (J Med Chem, 2017)
